Assay results as given in ChEMBL document CHEMBL4706633, “Design, Synthesis, and Biological Evaluation of a Series of Oxazolone Carboxamides as a Novel Class of Acid Ceramidase Inhibitors” (J Med Chem, 2020).
Calls of active or inactive are those of the source. No cut-off for these calls is given here.

Tests used:
SH-SY5Y [1] = test: Effect on HexCer (d18:1/16:0) levels in human SH-SY5Y cells at 1 to 10 uM incubated for 3 hrs by LC-MS analysis; format: functional, cell-based; conditions: dose 1-10 µM
Procedure, shortened: (§1)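 SH-SY5Y human neuroblastoma cells were exposed for 3 h at 1, 2.5, 5 or 10 μM. Cellular sphingolipids (Cer species, So, SM, HexCer) were quantified by LC/MS. Data are means ± SEM of at least six determinations, with experiments repeated twice. Significance was taken at p < 0.05.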

SH-SY5Y [2] = test: Effect on SM (d18:1/16:0) levels in human SH-SY5Y cells at 1 to 10 uM incubated for 3 hrs by LC-MS analysis; format: functional, cell-based; conditions: dose 1-10 µM; procedure, shortened: as §1
[3] = molecular target: T1, Acid ceramidase (Homo sapiens) (UniProt Q13510); test: Inhibition of acid ceramidase in human SH-SY5Y cells assessed as reduction in sphingolipid levels at 1 to 10 uM incubated for 3 hrs by LC-MS analysis; format: cell-based; conditions: dose 1-10 µM; procedure, shortened: as §1
T1 sequence (whole entry): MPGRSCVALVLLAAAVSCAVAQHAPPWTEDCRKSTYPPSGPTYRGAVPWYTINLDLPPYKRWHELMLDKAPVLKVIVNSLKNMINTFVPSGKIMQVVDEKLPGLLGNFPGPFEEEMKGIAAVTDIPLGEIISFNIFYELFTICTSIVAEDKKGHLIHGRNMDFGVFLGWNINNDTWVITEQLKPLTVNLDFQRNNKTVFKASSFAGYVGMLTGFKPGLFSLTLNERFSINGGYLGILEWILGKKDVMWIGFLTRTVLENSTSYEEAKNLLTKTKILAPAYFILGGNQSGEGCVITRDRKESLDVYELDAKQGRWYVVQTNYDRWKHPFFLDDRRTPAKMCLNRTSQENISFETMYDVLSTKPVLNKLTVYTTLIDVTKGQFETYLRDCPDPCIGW

SH-SY5Y [4] = test: Effect on HexCer (d18:1/16:0) levels in human SH-SY5Y cells at 10 uM incubated for 1 to 6 hrs by LC-MS analysis; format: functional, cell-based; conditions: time 1-6 hrs
Procedure, shortened: (§2)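 SH-SY5Y neuroblastoma cultures were treated at 10 μM for 1, 3 or 6 h. Intracellular sphingolipids (Cer, So, SM, HexCer) were then identified and quantified by LC/MS.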

[5] = Elimination half life in C57BL/6 mouse at 3 mg/kg, iv measured up to 4 hrs by LC/MS-MS analysis; format: ADME, organism-based; conditions: in vivo
Procedure, shortened: (§3)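 C57BL/6 mice were dosed intravenously at 3 mg/kg or orally at 10 mg/kg. Plasma PK parameters were derived per route: clearance, Vdss and t1/2 after i.v. dosing, and tmax, Cmax, t1/2 and AUC after oral dosing. Oral bioavailability F was estimated from the oral and i.v. exposures.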

[6] = Stability in mouse liver microsomes at 4.6 uM in presence of NADPH after 60 mins by LC/MS-MS analysis; format: ADME, Microsome; conditions: read-out: Stabilty
Procedure, shortened: (§4)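 Kinetic aqueous solubility was measured in PBS, pH 7.4. Metabolic stability was measured as t1/2 in mouse plasma and mouse liver microsomes, with microsomal data also given as % compound remaining at 1 h. Values are means of at least two independent experiments, each in two technical replicates.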

[7] = Volume of distribution at steady state in C57BL/6 mouse at 3 mg/kg, iv measured up to 4 hrs by LC/MS-MS analysis; format: ADME, organism-based; conditions: in vivo; procedure, shortened: as §3
[8] = molecular target: T1, Acid ceramidase (Homo sapiens); test: Irreversible covalent inhibition of human acid ceramidase using N-lauroyl ceramide incubated for 1 hr by LC/MS analysis
[9] = Cmax in C57BL/6 mouse at 10 mg/kg, po measured up to 4 hrs by LC/MS-MS analysis; format: ADME, organism-based; design: route oral, dose 10 mg/kg, time <=4; conditions: in vivo; procedure, shortened: as §3
[10] = molecular target: T1, Acid ceramidase (Homo sapiens); test: Inhibition of acid ceramidase in human SH-SY5Y cells assessed as intracellular accumulation of Cer (d18:1/16:0) at 1 to 10 uM incubated for 3 hrs by LC-MS analysis; format: cell-based; conditions: dose 1-10 µM; procedure, shortened: as §1
[11] = molecular target: T2, N-acylethanolamine-hydrolyzing acid amidase (Homo sapiens) (UniProt Q02083); test: Inhibition of human NAAA up to 125 uM; conditions: dose microM <=125
T2 sequence (whole entry): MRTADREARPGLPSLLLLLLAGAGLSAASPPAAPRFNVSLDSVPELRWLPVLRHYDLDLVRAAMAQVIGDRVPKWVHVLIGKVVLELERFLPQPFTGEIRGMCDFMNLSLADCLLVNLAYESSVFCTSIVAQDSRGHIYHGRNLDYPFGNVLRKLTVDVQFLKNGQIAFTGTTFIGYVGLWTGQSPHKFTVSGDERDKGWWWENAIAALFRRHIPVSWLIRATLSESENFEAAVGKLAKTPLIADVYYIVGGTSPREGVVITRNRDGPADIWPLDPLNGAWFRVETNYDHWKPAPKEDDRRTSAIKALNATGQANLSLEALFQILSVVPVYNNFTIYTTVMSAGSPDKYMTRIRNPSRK

[12] = molecular target: T1, Acid ceramidase (Homo sapiens); test: Inhibition of acid ceramidase in human SH-SY5Y cells assessed as reduction in sphingosine level at 10 uM incubated for 1 to 6 hrs by LC-MS analysis; format: cell-based; conditions: time 1-6 hrs; procedure, shortened: as §2
[13] = Half life in mouse liver microsomes at 4.6 uM in presence of NADPH by LC/MS-MS analysis; format: ADME, Microsome; procedure, shortened: as §4
[14] = Elimination half life in C57BL/6 mouse at 10 mg/kg, po measured up to 4 hrs by LC/MS-MS analysis; format: ADME, organism-based; conditions: in vivo; procedure, shortened: as §3
[15] = molecular target: T1, Acid ceramidase (Homo sapiens); test: Inhibition of acid ceramidase in human SH-SY5Y cells assessed as intracellular accumulation of Cer (d18:0/16:0) at 1 to 10 uM incubated for 3 hrs by LC-MS analysis; format: cell-based; conditions: dose 1-10 µM; procedure, shortened: as §1
[16] = molecular target: T1, Acid ceramidase (Homo sapiens); test: Inhibition of acid ceramidase in human SH-SY5Y cells assessed as intracellular accumulation of Cer (d18:1/16:0) at 10 uM incubated for 1 to 6 hrs by LC-MS analysis; format: cell-based; conditions: time 1-6 hrs; procedure, shortened: as §2
[17] = Volume of distribution at steady state in C57BL/6 mouse at 10 mg/kg, po measured up to 4 hrs by LC/MS-MS analysis; format: ADME, organism-based; conditions: in vivo
[18] = Half life in mouse plasma at 2 uM by LC/MS-MS analysis; format: ADME, cell-free; procedure, shortened: as §4
[19] = molecular target: T1, Acid ceramidase (Homo sapiens); test: Inhibition of acid ceramidase in human SH-SY5Y cells assessed as reduction in sphingosine level at 1 to 10 uM incubated for 3 hrs by LC-MS analysis; format: cell-based; conditions: dose 1-10 µM; procedure, shortened: as §1
[20] = Clearance in C57BL/6 mouse at 10 mg/kg, po measured up to 4 hrs by LC/MS-MS analysis; format: ADME, organism-based; conditions: in vivo
Acid ceramidase = molecular target: T3, Acid ceramidase (Homo sapiens, UniProt Q13510); test: Inhibition of human acid ceramidase using Rbm14-12 fluorogenic substrate incubated for 1 hr by fluorescence assay; conditions: read-out: IC50
T3 sequence (Q13510 whole entry): T1 sequence (whole entry)

[21] = Tmax in C57BL/6 mouse at 10 mg/kg, po measured up to 4 hrs by LC/MS-MS analysis; format: ADME, organism-based; conditions: in vivo; procedure, shortened: as §3
SH-SY5Y [22] = test: Effect on SM (d18:1/16:0) levels in human SH-SY5Y cells at 10 uM incubated for 1 to 6 hrs by LC-MS analysis; format: functional, cell-based; conditions: time 1-6 hrs; procedure, shortened: as §2
[23] = molecular target: T1, Acid ceramidase (Homo sapiens); test: Inhibition of acid ceramidase in human SH-SY5Y cells assessed as reduction in sphingolipid levels at 10 uM incubated for 1 to 6 hrs by LC-MS analysis; format: cell-based; conditions: time 1-6 hrs, TDE = time-dependent effect; procedure, shortened: as §2
[24] = Kinetic solubility in pH 7.4 PBS buffer at 250 uM incubated for 1 hr by UPLC/MS analysis; format: physicochemical; conditions: read-out: Kinetic_solubility; procedure, shortened: as §4
[25] = AUC in C57BL/6 mouse at 3 mg/kg, iv measured up to 4 hrs by LC/MS-MS analysis; format: ADME, organism-based; design: route intravenous, dose 3 mg/kg, time <=4; conditions: in vivo
[26] = molecular target: T1, Acid ceramidase (Homo sapiens); test: Inhibition of acid ceramidase in human SH-SY5Y cells assessed as intracellular accumulation of Cer (d18:0/16:0) at 10 uM incubated for 1 to 6 hrs by LC-MS analysis; format: cell-based; conditions: time 1-6 hrs; procedure, shortened: as §2
[27] = Oral bioavailability in C57BL/6 mouse at 10 mg/kg measured up to 4 hrs by LC/MS-MS analysis; format: ADME, organism-based; conditions: in vivo; procedure, shortened: as §3
[28] = AUC in C57BL/6 mouse at 10 mg/kg, po measured up to 4 hrs by LC/MS-MS analysis; format: ADME, organism-based; design: route oral, dose 10 mg/kg, time <=4; conditions: in vivo; procedure, shortened: as §3

CCCCCNC(=O)n1cc(-c2ccc(F)cc2C2CCN(C)CC2)oc1=O
Activity (SH-SY5Y [1]): inactive
Activity (SH-SY5Y [2]): inactive
inhibition [3]: Dose-dependent effect
Activity (SH-SY5Y [4]): inactive
beta t1/2 [5]: 1.98 h
remaining at 1 h, 4.6 µM [6]: 74%
Vdss [7]: 12.426 L/kg
inhibition [8]: Active
Cmax [9]: 0.278 µg/mL
inhibition [10]: Dose-dependent effect
inhibition [11]: inactive
inhibition [12]: Active
t1/2 [13]: > 1 h
beta t1/2 [14]: 2.45 h
inhibition [15]: Dose-dependent effect
inhibition [16]: Active
Vdss [17]: 32.877 L/kg
t1/2 [18]: 1.83 h
inhibition [19]: Dose-dependent effect
CL/F [20]: 9.3 L/h/kg
IC50 (Acid ceramidase): 0.129 µM
Tmax [21]: 0.5 h
Activity (SH-SY5Y [22]): inactive
inhibition [23]: Tde
solubility kinetic at 1 h, 250 µM [24]: > 250 µM
AUC [25]: 31978 ng·min/mL
inhibition [26]: Active
F [27]: 40%
AUC [28]: 42525 ng·min/mL
